Measurements reported in ChEMBL document CHEMBL1649344, “Abyssomicin I, a modified polycyclic polyketide from Streptomyces sp. CHI39” (2010).
Converted amounts (≈) assume the structure as drawn. The source made the active and inactive calls. The rule behind the calls is not given here.

Legend:
[1] = test system: Candida albicans; experiment: Antimicrobial activity against Candida albicans IFO1594 at 100 uM after 20 hrs; type: functional, organism-based
Summary of the method: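 C. albicans is cultured in yeast nitrogen base with 2% glucose for 20 h at 30 °C, harvested, and suspended in saline at 1 × 10^5 cells/mL. The suspension is combined in wells with the same medium and sample in DMSO. After 20 h at 30 °C, absorbance at 650 nm gives growth.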

[2] = test system: Escherichia coli; experiment: Antimicrobial activity against Escherichia coli NIH-JC2 at 100 uM after 20 hrs; type: functional, organism-based
Summary of the method: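 E. coli is grown in Mueller Hinton broth for 20 h at 30 °C with shaking, spun down, and brought to 1 × 10^5 cells/mL in saline. This suspension is mixed in wells with medium and DMSO sample solution. The plate is incubated 20 h at 37 °C and growth is read at 650 nm.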

[3] = test system: Staphylococcus aureus; experiment: Antimicrobial activity against Staphylococcus aureus IFO12732 after 20 hrs; type: functional; conditions: IFO12732, 20 h
Summary of the method: (§1)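 Broth microdilution in Mueller Hinton broth. Test bacteria are pre-grown 20 h at 30 °C on a reciprocal shaker, pelleted, and resuspended in saline at 1 × 10^5 cells/mL. Each well holds medium, cell suspension (1:10 of the well volume) and sample in DMSO. Plates are incubated 20 h at 30 °C, then growth is read as absorbance at 650 nm.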

[4] = test system: Bacillus subtilis; experiment: Antimicrobial activity against Bacillus subtilis PCI219 after 20 hrs; type: functional; conditions: PCI219, 20 h; summary of the method: as §1
[5] = test system: Micrococcus luteus; experiment: Antimicrobial activity against Micrococcus luteus ATCC 9343 after 20 hrs; type: functional; conditions: ATCC 9343, 20 h; summary of the method: as §1
[6] = test system: Staphylococcus aureus; experiment: Antimicrobial activity against Staphylococcus aureus IFO12732 at 100 uM after 20 hrs; type: functional, organism-based; summary of the method: as §1
[7] = test system: Bacillus subtilis; experiment: Antimicrobial activity against Bacillus subtilis PCI219 at 100 uM after 20 hrs; type: functional, organism-based; summary of the method: as §1
[8] = test system: Micrococcus luteus; experiment: Antimicrobial activity against Micrococcus luteus ATCC 9343 at 100 uM after 20 hrs; type: functional, organism-based; summary of the method: as §1

| SMILES | Activity [1] | Activity [2] | MIC [3] | MIC [4] | MIC [5] | Activity [6] | Activity [7] | Activity [8] |
| --- | --- | --- | --- | --- | --- | --- | --- | --- |
| C[C@@H]1CCC(=O)C2=C3O[C@@]4(C)[C@H](C)C[C@@]3(OC2=O)[C@H](/C=C/C1=O)[C@H]4O | inactive | inactive | 29 µg/mL (≈ 83.7 µM) | 29 µg/mL (≈ 83.7 µM) | 29 µg/mL (≈ 83.7 µM) |  |  |  |
| C[C@@H]1CCC(=O)C2=C3O[C@@]4(C)[C@H](C)C[C@@]3(OC2=O)[C@H](/C=C/[C@H]1O)[C@H]4O | inactive | inactive |  |  |  | inactive | inactive | inactive |
